Experimental data from ChEMBL document CHEMBL2034864, “Synthesis, characterization, antimicrobial activities and QSAR studies of some 10a-phenylbenzo[b]indeno[1,2-e][1,4]thiazin-11(10aH)-ones” (2012).
Values after ≈ are worked out from the molar mass of the structure shown. Active and inactive are the calls of the source. The rule behind the calls is not given here.

Key:
Escherichia coli = assay: Antibacterial activity against Escherichia coli MTCC 42 after 24 hrs by serial dilution technique; type: functional; settings: for MIC: Escherichia coli, MTCC 42, 24 h
Outline: (§1)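 Compounds were dissolved in DMSO as stock, diluted to 100 µg/mL in Luria broth, then two-fold serially diluted from 100 to 1.56 µg/mL. Bacteria were grown in Luria broth at 37 °C, centrifuged and washed three times with PBS. They were inoculated into each dilution in triplicate and incubated 24 h at 37 °C. Growth was read visually and spectrophotometrically. Controls were penicillin, streptomycin and DMSO. MIC is in µmol/mL.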

Aspergillus fumigatus = assay: Antifungal activity against Aspergillus fumigatus MTCC 2550 after 72 hrs by serial dilution technique
Candida albicans = assay: Antifungal activity against Candida albicans MTCC 183 after 72 hrs by serial dilution technique; type: functional
Outline: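 Compounds were dissolved in DMSO as stock, diluted to 100 µg/mL in potato dextrose broth, then two-fold serially diluted from 100 to 1.56 µg/mL. Fungi were grown in Sabouraud dextrose broth at 28 °C: A. fumigatus for 2–3 weeks, C. albicans for 48 h. Spores were centrifuged, washed in sterile water and inoculated in triplicate, then incubated 72 h at 28 °C. MIC was assigned by CFU assay. Controls were fluconazole and DMSO.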

Staphylococcus aureus = assay: Antibacterial activity against Staphylococcus aureus MTCC 7443 after 24 hrs by serial dilution technique; type: functional; settings: for MIC: Staphylococcus aureus, MTCC 7443, 24 h; outline: as §1
Pseudomonas aeruginosa = assay: Antibacterial activity against Pseudomonas aeruginosa MTCC 7952 after 24 hrs by serial dilution technique; type: functional; settings: for MIC: Pseudomonas aeruginosa, MTCC 7952, 24 h; outline: as §1
Bacillus subtilis = assay: Antibacterial activity against Bacillus subtilis MTCC 441 after 24 hrs by serial dilution technique; type: functional; settings: for MIC: Bacillus subtilis, MTCC 441, 24 h; outline: as §1
[1] = Aspergillus fumigatus, MTCC 2550, 72 h
[2] = Candida albicans, MTCC 183, 72 h

| Structure (SMILES) | -logMIC (Escherichia coli) | MIC (Escherichia coli) [µM] | MIC (Aspergillus fumigatus) | MIC (Candida albicans) | -logMIC (Staphylococcus aureus) | MIC (Staphylococcus aureus) [µM] | MIC (Aspergillus fumigatus; [1]) [µM] | MIC (Candida albicans; [2]) [µM] | -logMIC (Pseudomonas aeruginosa) | MIC (Pseudomonas aeruginosa) [µM] | -logMIC (Bacillus subtilis) | MIC (Bacillus subtilis) [µM] | -logMIC (Aspergillus fumigatus) | -logMIC (Candida albicans) |
| --- | --- | --- | --- | --- | --- | --- | --- | --- | --- | --- | --- | --- | --- | --- |
| COc1ccc(C23Sc4ccccc4N=C2c2ccccc2C3=O)cc1 (stereo unspecified) | 1.15 | 70 (≈ 25 µg/mL) | inactive | inactive | 0.85 | 140 (≈ 50 µg/mL) | – | – | – | – | – | – | – | – |
| OC(Cn1cncn1)(Cn1cncn1)c1ccc(F)cc1F [FLUCONAZOLE] | – | – | – | – | – | – | 10.1 (≈ 3.09 µg/mL) | 10.1 (≈ 3.09 µg/mL) | – | – | – | – | – | – |
| O=C1c2ccccc2C2=Nc3ccccc3SC12c1ccccc1 (stereo unspecified) | 1.42 | 38.2 (≈ 12.5 µg/mL) | – | – | 0.82 | 153 (≈ 50 µg/mL) | 76.4 (≈ 25 µg/mL) | 76.4 (≈ 25 µg/mL) | 1.42 | 38.2 (≈ 12.5 µg/mL) | 1.12 | 76.4 (≈ 25 µg/mL) | 1.12 | 1.12 |
| COc1ccc2c(c1)SC1(c3ccc(C)cc3)C(=O)c3ccccc3C1=N2 (stereo unspecified) | 2.38 | 4.2 (≈ 1.56 µg/mL) | – | – | 0.87 | 135 (≈ 50 µg/mL) | 67.3 (≈ 25 µg/mL) | 16.8 (≈ 6.24 µg/mL) | 1.47 | 33.6 (≈ 12.5 µg/mL) | 1.17 | 67.3 (≈ 25 µg/mL) | 1.17 | 1.77 |
| CC1(C)S[C@@H]2[C@H](NC(=O)Cc3ccccc3)C(=O)N2[C@H]1C(=O)O [PENICILLIN G] | – | 37.4 (≈ 12.5 µg/mL) | – | – | – | 4.6 (≈ 1.54 µg/mL) | – | – | – | 18.7 (≈ 6.25 µg/mL) | – | 4.6 (≈ 1.54 µg/mL) | – | – |
| COc1ccc2c(c1)SC1(c3ccc(Cl)cc3)C(=O)c3ccccc3C1=N2 (stereo unspecified) | 1.19 | 63.9 (≈ 25 µg/mL) | – | – | 1.8 | 15.9 (≈ 6.23 µg/mL) | 31.9 (≈ 12.5 µg/mL) | 31.9 (≈ 12.5 µg/mL) | 1.19 | 63.9 (≈ 25 µg/mL) | 1.5 | 31.9 (≈ 12.5 µg/mL) | 1.5 | 1.5 |
| Cc1ccc(C23Sc4cc(Br)ccc4N=C2c2ccccc2C3=O)cc1 (stereo unspecified) | 1.23 | 59.4 (≈ 25 µg/mL) | – | – | 0.92 | 119 (≈ 50.1 µg/mL) | 119 (≈ 50.1 µg/mL) | 119 (≈ 50.1 µg/mL) | 1.23 | 59.4 (≈ 25 µg/mL) | 1.53 | 29.8 (≈ 12.5 µg/mL) | 0.92 | 0.92 |
| O=C1c2ccccc2C2=Nc3ccc(Br)cc3SC12c1ccccc1 (stereo unspecified) | 1.21 | 61.7 (≈ 25.1 µg/mL) | – | – | 0.91 | 123 (≈ 50.1 µg/mL) | 30.8 (≈ 12.5 µg/mL) | 30.8 (≈ 12.5 µg/mL) | 1.81 | 15.4 (≈ 6.26 µg/mL) | 1.21 | 61.7 (≈ 25.1 µg/mL) | 1.51 | 1.51 |
| COc1ccc2c(c1)SC1(c3ccccc3)C(=O)c3ccccc3C1=N2 (stereo unspecified) | – | – | inactive | inactive | 0.85 | 140 (≈ 50 µg/mL) | – | – | 1.46 | 35 (≈ 12.5 µg/mL) | 1.15 | 70 (≈ 25 µg/mL) | – | – |
| Cc1ccc(C23Sc4ccccc4N=C2c2ccccc2C3=O)cc1 (stereo unspecified) | – | – | inactive | inactive | 0.53 | 293 (≈ 100 µg/mL) | – | – | 1.14 | 73.2 (≈ 25 µg/mL) | 1.14 | 73.2 (≈ 25 µg/mL) | – | – |
| O=C1c2ccccc2C2=Nc3ccc(Br)cc3SC12c1ccc(Cl)cc1 (stereo unspecified) | 1.24 | 56.9 (≈ 25.1 µg/mL) | – | – | 2.15 | 7.1 (≈ 3.13 µg/mL) | 28.4 (≈ 12.5 µg/mL) | 28.4 (≈ 12.5 µg/mL) | 1.24 | 57 (≈ 25.1 µg/mL) | 1.55 | 28.4 (≈ 12.5 µg/mL) | 1.55 | 1.55 |
| O=C1c2ccccc2C2=Nc3ccccc3SC12c1ccc(Cl)cc1 (stereo unspecified) | 2.37 | 4.3 (≈ 1.56 µg/mL) | inactive | inactive | 0.86 | 138 (≈ 50.1 µg/mL) | – | – | – | – | 1.46 | 34.6 (≈ 12.5 µg/mL) | – | – |
| COc1ccc(C23Sc4cc(Br)ccc4N=C2c2ccccc2C3=O)cc1 (stereo unspecified) | 1.84 | 14.3 (≈ 6.24 µg/mL) | – | – | 2.15 | 7.1 (≈ 3.1 µg/mL) | 14.3 (≈ 6.24 µg/mL) | 14.3 (≈ 6.24 µg/mL) | 1.24 | 57.4 (≈ 25 µg/mL) | 2.15 | 7.1 (≈ 3.1 µg/mL) | 1.84 | 1.84 |
| Cc1ccc2c(c1)SC1(c3ccc(Cl)cc3)C(=O)c3ccccc3C1=N2 (stereo unspecified) | 1.18 | 66.6 (≈ 25 µg/mL) | – | – | – | – | 133 (≈ 50.1 µg/mL) | 66.6 (≈ 25 µg/mL) | 1.18 | 66.6 (≈ 25 µg/mL) | 1.18 | 66.5 (≈ 25 µg/mL) | 0.88 | 1.18 |
| COc1ccc(C23Sc4cc(OC)ccc4N=C2c2ccccc2C3=O)cc1 (stereo unspecified) | 1.79 | 16.1 (≈ 6.24 µg/mL) | – | – | 1.79 | 16.1 (≈ 6.24 µg/mL) | 64.5 (≈ 25 µg/mL) | 64.5 (≈ 25 µg/mL) | – | – | 2.4 | 4 (≈ 1.55 µg/mL) | 1.19 | 1.19 |
| CN[C@@H]1[C@H](O[C@H]2[C@H](O[C@H]3[C@H](O)[C@@H](O)[C@H](N=C(N)N)[C@@H](O)[C@@H]3N=C(N)N)O[C@@H](C)[C@]2(O)C=O)O[C@@H](CO)[C@H](O)[C@H]1O [STREPTOMYCIN] | – | 5.3 (≈ 3.08 µg/mL) | – | – | – | 10.7 (≈ 6.22 µg/mL) | – | – | – | 2.6 (≈ 1.51 µg/mL) | – | 10.7 (≈ 6.22 µg/mL) | – | – |
| COc1ccc(C23Sc4cc(C)ccc4N=C2c2ccccc2C3=O)cc1 (stereo unspecified) | 1.17 | 67.3 (≈ 25 µg/mL) | – | – | 1.17 | 67.3 (≈ 25 µg/mL) | 135 (≈ 50 µg/mL) | 33.6 (≈ 12.5 µg/mL) | 1.17 | 67.3 (≈ 25 µg/mL) | 1.47 | 33.6 (≈ 12.5 µg/mL) | 0.87 | 1.47 |
| Cc1ccc(C23Sc4cc(C)ccc4N=C2c2ccccc2C3=O)cc1 (stereo unspecified) | 1.45 | 35.2 (≈ 12.5 µg/mL) | – | – | – | – | 141 (≈ 50 µg/mL) | 70.4 (≈ 25 µg/mL) | 1.15 | 70.4 (≈ 25 µg/mL) | 0.85 | 141 (≈ 50 µg/mL) | 0.85 | 1.15 |
| Cc1ccc2c(c1)SC1(c3ccccc3)C(=O)c3ccccc3C1=N2 (stereo unspecified) | – | – | – | – | 2.35 | 4.5 (≈ 1.54 µg/mL) | 73.2 (≈ 25 µg/mL) | 36.6 (≈ 12.5 µg/mL) | 1.13 | 73.3 (≈ 25 µg/mL) | 0.83 | 146 (≈ 50 µg/mL) | 1.14 | 1.44 |
